# Compound activity deposited in PubChem by several laboratories.
# hERG protect = hERG rescue from dofetilide block, primary screen, cell-based, CHO-hERG, FluxOR thallium flux, dofetilide IC70; activation (rescue from dofetilide block), less the hit threshold, % at 10 µM; 310,000 tested, 0.51% active; dofetilide IC70 present;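 active means activation above the mean of controls blocked by dofetilide plus 5 SD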;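 further: thallium influx through hERG after potassium depolarization seen as dye fluorescence rise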
# KCNQ1 pot = potentiators or activators of KCNQ1 channel, primary screen, cell-based, thallium flux, high-throughput; Potassium voltage-gated channel subfamily KQT member 1 (Homo sapiens), P51787; CHO-K1 KCNQ1, thallium flux FluxOR fluorescence; active compounds read high; B-score at 10 µM; 310,000 tested, 0.35% active;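 active means fluorescence ratio B-score, a plate-corrected score, at least three library SD, with initial intensity B-score within 5 SD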
#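 Assay system: CHO-K1 cells stably expressing KCNQ1. Medium: assay buffer for compound exposure, DMSO matched across wells. Timing: 37 °C overnight plating, 90-min dark dye load, 20-min compound pretreatment. Signal: kinetic FluxOR fluorescence, 10 s baseline plus 110 s post-stimulus.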
# KCNK9 block = KCNK9 potassium channel inhibitors, primary screen, HEK293 cells, thallium flux; 310,000 tested, 1.2% active; Potassium channel subfamily K member 9 (Homo sapiens), Q9NPC2; FluxOR thallium flux fluorescence; active compounds read low; B-score at 10 µM;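 active means ratio B-score over 3 SD below the library mean, with starting fluorescence within 5 SD of its mean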;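 further: negative B-score means less thallium flux so channel inhibition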
# KCNQ1 inh = inhibitors of human KCNQ1 channel, primary screen, cell-based, thallium flux, high-throughput | AID 2642, 2010 | Potassium voltage-gated channel subfamily KQT member 1 (Homo sapiens), P51787 | CHO-K1 KCNQ1, FluxOR thallium flux fluorescence; active compounds read high | B-score at 10 µM | 310,000 tested, 1.3% active;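 active means compounds whose thallium flux B-score, printed positive for inhibition, exceeds three library SD while starting fluorescence stays within three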;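 further: channel opened by potassium depolarization with thallium stimulus after 20 min compound exposure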
# KCNK3 block = human KCNK3 channel inhibitors, primary screen, CHO cells, FluxOR thallium flux, B-score; Potassium channel subfamily K member 3 (Homo sapiens), O14649; B-score at 10 µM; 340,000 tested, 0.84% active; FluxOR fluorescence; active compounds read low; AID 602410, 2012;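 active means B-score under library mean minus 4 SD, starting fluorescence ratio at most library mean plus 5 SD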;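 further: more negative B-score means stronger inhibition of thallium flux through KCNK3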
# PHOSPHO1 inh = PubChem AID 1565 | recombinant PHOSPHO1, absorbance phosphatase assay | 290,000 tested, 1.1% active | inhibition, % at 13.3 µM; in the data active means inhibition above about 60%
# Target sequence (Q8TCT1 whole entry, looked up): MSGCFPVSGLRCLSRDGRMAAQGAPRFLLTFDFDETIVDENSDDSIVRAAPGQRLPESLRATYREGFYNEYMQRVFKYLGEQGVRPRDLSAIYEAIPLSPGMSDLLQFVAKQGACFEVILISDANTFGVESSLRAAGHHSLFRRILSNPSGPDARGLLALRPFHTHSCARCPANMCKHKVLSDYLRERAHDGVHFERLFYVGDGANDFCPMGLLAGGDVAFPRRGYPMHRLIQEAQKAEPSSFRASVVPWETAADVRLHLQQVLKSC
# KCNK9 block conf = KCNK9 potassium channel inhibitors, confirmation, HEK293 cells, thallium flux, duplicate; shares compounds with KCNK9 block; FluxOR thallium flux fluorescence; inhibition, % at 10 µM; 4,900 tested, 43% active;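 active means thallium signal inhibited by more than 5 SD of the compound-free buffer control wells, on both duplicate plates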;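 further: 0% = assay buffer control wells without compound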
# Kir2-1 spec = mouse Kir2.1 channel inhibition, confirmation, selectivity assay for KCNK9 modulator project, cell-based, HEK293, thallium flux; shares compounds with KCNK9 block; Kir2.1 cells, FluxOR thallium flux fluorescence; inhibition, % at 10 µM; 4,900 tested, 4% active;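 active means thallium signal drop more than 5 SD beyond the mean of the no-compound control wells, seen in both duplicate plates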;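 further: signal is fluorescence rise after thallium addition divided by baseline fluorescence; plate controls were assay buffer only for no effect and full block by chlorpromazine control for full effect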
# KCNK9 uninduced = thallium flux in non-induced HEK293 cells, confirmation, counter-screen for KCNK9 inhibitor project, cell-based, second counter screen, non-induced KCNK9-HEK293 | inhibition, % at 10 µM | AID 492997, 2010 | 4,900 tested, 40% active | shares compounds with KCNK9 block | FluxOR thallium flux;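 active means thallium signal drop beyond 5 SD of the untreated control mean, on both duplicate plates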;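 further: plate controls were buffer only IC0 wells for no effect and SID17386958 at its maximal inhibitory level for full effect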
# KCNK3 confirm = retest of human KCNK3 channel inhibitors, confirmation, CHO cells, FluxOR thallium flux, triplicate; FluxOR fluorescence; 0% buffer, 100% carvedilol maximal block; ratio percent of control, % at 10 µM; 2,400 tested, 99% active; shares compounds with KCNK3 block;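 active means ratio percent of control, averaged over triplicates, above buffer control mean plus 5 SD, cut at about 64% in these data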;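 further: ratio is the fluorescence rise from min to max over baseline after thallium stimulus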
# KCNK3 uninduced = thallium flux inhibition in non-induced cells, primary screen, counter-screen for KCNK3 inhibitor project, cell-based, non-induced KCNK3 line, FluxOR thallium, triplicate | 2,400 tested, 40% active | thallium flux ratio (lower = more inhibition) at 10 µM | shares compounds with KCNK3 block | non-induced KCNK3 parental cells; active compounds read low;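 active means thallium flux ratio, averaged over three wells, more than 5 SD below the buffer control mean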;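 further: host cells are CHO cells without KCNK3 induction; ratio is peak minus trough fluorescence over baseline then normalized to buffer controls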
# Starred values were filed as active, the others as inactive; i = inactive; . = no result shown. Only some compounds are listed: those with a hit (about 4% of all), similar ones and a draw of the others.
SMILES,hERG protect,KCNQ1 pot,KCNK9 block,KCNQ1 inh,KCNK3 block,PHOSPHO1 inh,KCNK9 block conf,Kir2-1 spec,KCNK9 uninduced,KCNK3 confirm,KCNK3 uninduced
CC(C)(c1ccccc1)c1ccc(OCCn2cnc3ccccc3c2=O)cc1,-10,i,i,i,-13*,-5,i,i,40%*,73*,0.15*
COc1ccc(C(=O)c2cnc3ccccc3c2-c2ccccc2)cc1,-9,i,i,i,-9.2*,46,.,.,.,112*,i
N#C/C(=C/c1ccc(N2CCCCC2)o1)c1cccc(F)c1,-26,i,-10*,i,-14*,0,78%*,i,72%*,170*,0.079*
O=C(NCC1CCN(C(=O)c2c(F)c(F)c(F)c(F)c2F)CC1)c1c(F)c(F)c(F)c(F)c1F,-8,i,i,i,i,51,.,.,.,.,.
COC(=O)c1cc(-c2cc(OC)ccc2OC)nc2c1c(=O)n(C)c(=O)n2Cc1ccccc1,-10,i,i,i,-11*,40,i,i,i,101*,i
CC(C)CCN(C(=S)Nc1cccc(C(F)(F)F)c1)C(C)c1ccccn1 (configuration not stated),-16,i,-9.3*,i,-14*,11,64%*,i,42%*,130*,0.13*
Cc1cccc(Nc2nc(C)nc3c2oc2ccccc23)c1,-11,i,-8.8*,i,-9*,37,30%*,i,26%*,116*,i
Cc1ccc(C(=O)N2CCCC(N3CCN(c4ccccc4F)CC3)C2)s1 (configuration not stated),-9,i,i,i,i,17,i,i,i,.,.
O=C1CCC(/C=C/c2ccccc2)=NN1Cc1ccc(Cl)c(Cl)c1,-5,i,i,i,i,-1,i,i,i,.,.
CCOc1cccc(C(=O)NC(=S)Nc2ccc3c(c2)OCCO3)c1,-6,i,i,i,i,9,i,i,i,.,.
Cc1cc(C)c(C(=O)COC(=O)C2CCN(c3ccc(C(F)(F)F)cn3)CC2)c(C)c1,.,.,.,.,i,.,.,.,.,.,.
CCCN(N=Nc1cccc([N+](=O)[O-])c1)c1cccc([N+](=O)[O-])c1,-14,i,-12*,i,-9.2*,-2,50%*,i,43%*,115*,i
CCOC(=O)c1cnc(SC2CC(=O)N(c3ccc(OC)c(OC)c3)C2=O)nc1N (configuration not stated),-12,i,i,i,i,4,.,.,.,.,.
Cc1ccc(C(C(=O)NC2CCCC2)N(C(=O)c2csnn2)C2CCCC2)o1 (configuration not stated),-15,i,i,i,i,5,.,.,.,.,.
